Values after ≈ are worked out from the molar mass of the structure shown.
Tests used:
Streptococcus pneumoniae [1] = test: Antibacterial activity against penicillin-resistant Streptococcus pneumoniae; format: functional
In short: (§1)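 Broth microdilution MIC per CLSI guidelines, incubated at 35°C. Cation-adjusted Mueller-Hinton broth for nonfastidious organisms and staphylococci. Streptococci tested in the same broth with 3% lysed horse blood. Anaerobes tested in supplemented Brucella broth inside an anaerobe chamber (5% CO2, 5% H2, 90% N2), read after 48 h. Strains were mainly recent clinical isolates with confirmed identity.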

Moraxella catarrhalis = test: Antibacterial activity against beta-lactamase negative Moraxella catarrhalis; format: functional
Streptococcus viridans = test: Antibacterial activity against Streptococcus viridans; format: functional
In short: (§2)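 Broth microdilution MIC following CLSI guidelines, in cation-adjusted Mueller-Hinton broth with 3% lysed horse blood. Plates incubated at 35°C. Clinical isolates and reference strains, with identity confirmed by standard microbiological methods.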

Staphylococcus warneri = test: Antibacterial activity against Staphylococcus warneri; format: functional
In short: (§3)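 Broth microdilution MIC following CLSI guidelines, in cation-adjusted Mueller-Hinton broth, incubated at 35°C. Recent clinical isolates and reference strains, with identity confirmed by automated and standard microbiological methods. Results reported as MIC range, MIC50 and MIC90.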

Streptococcus pneumoniae [2] = test: Antibacterial activity against levofloxacin-resistant Streptococcus pneumoniae; format: functional; in short: as §1
Enterococcus faecalis [3] = test: Antibacterial activity against VanA-resistant Enterococcus faecalis; format: functional; in short: as §1
Legionella pneumophila = test: Antibacterial activity against Legionella pneumophila; format: functional
In short: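 Broth microdilution MIC per CLSI guidelines, run in buffered yeast extract α-ketoglutarate broth at 35°C and read after 48 h.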

Acinetobacter sp. = test: Antibacterial activity against Acinetobacter sp.; format: functional; in short: as §3
Bacteroides ovatus = test: Antibacterial activity against Bacteroides ovatus; format: functional
In short: (§4)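 Anaerobic broth microdilution MIC following CLSI guidelines, in supplemented Brucella broth. Run in an anaerobe chamber under 5% CO2, 5% H2 and 90% N2 at 35°C, and read after 48 h. Reported as MIC range, MIC50 and MIC90.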

Enterococcus gallinarum = test: Antibacterial activity against Enterococcus gallinarum; format: functional
Proteus mirabilis = test: Antibacterial activity against Proteus mirabilis; format: functional; in short: as §3
[4] = test system: Prevotella melaninogenica; test: Antibacterial activity against Prevotella melaninogenica; format: functional; in short: as §4
Neisseria meningitidis = test: Antibacterial activity against Neisseria meningitidis; format: functional
In short: (§5)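 MIC by broth microdilution in gonococcal broth, incubated at 35°C in 5% CO2. Reported as MIC range, MIC50 and MIC90.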

Burkholderia cepacia = test: Antibacterial activity against Burkholderia cepacia; format: functional; in short: as §3
Shigella flexneri = test: Antibacterial activity against Shigella flexneri; format: functional; in short: as §3
Staphylococcus aureus = test: Antibacterial activity against vancomycin-intermediate Staphylococcus aureus; format: functional; in short: as §1
Enterococcus faecalis [5] = test: Antibacterial activity against beta-lactamase positive Enterococcus faecalis; format: functional
In short: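 MIC by CLSI broth microdilution for nonfastidious organisms, in cation-adjusted Mueller-Hinton broth incubated at 35°C.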

Haemophilus influenzae [6] = test: Antibacterial activity against beta-lactamase positive Haemophilus influenzae; format: functional
In short: (§6)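 Broth microdilution MIC following CLSI guidelines, in Haemophilus test medium at 35°C.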

[7] = test system: Peptoniphilus asaccharolyticus; test: Antibacterial activity against Peptostreptococcus asaccharolyticus; format: functional; in short: as §4
Enterococcus faecium [8] = test: Antibacterial activity against VanA-resistant Enterococcus faecium; format: functional; in short: as §1
Prevotella bivia = test: Antibacterial activity against Prevotella bivia; format: functional; in short: as §4
Enterococcus faecalis [9] = test: Antibacterial activity against VanB-resistant Enterococcus faecalis; format: functional; in short: as §1
Enterococcus faecalis [10] = test: Antibacterial activity against Enterococcus faecalis; format: functional; in short: as §1
Corynebacterium jeikeium = test: Antibacterial activity against Corynebacterium jeikeium; format: functional
In short: (§7)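 Broth microdilution MIC following CLSI guidelines, in cation-adjusted Mueller-Hinton broth containing 3% lysed horse blood, incubated at 35°C. Clinical isolates with identity confirmed. Reported as MIC range, MIC50 and MIC90.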

Shigella sonnei = test: Antibacterial activity against Shigella sonnei; format: functional; in short: as §3
Shigella dysenteriae = test: Antibacterial activity against Shigella dysenteriae; format: functional
Cutibacterium acnes = test: Antibacterial activity against Propionibacterium acnes; format: functional
[11] = test system: Fusobacterium necrophorum; test: Antibacterial activity against Fusobacterium necrophorum; format: functional; in short: as §4
Streptococcus sanguinis = test: Antibacterial activity against Streptococcus sanguis; format: functional; in short: as §2
[12] = test system: Enterococcus casseliflavus; test: Antibacterial activity against Enterococcus casseliflavus; format: functional
Serratia marcescens = test: Antibacterial activity against Serratia marcescens; format: functional; in short: as §3
[13] = test system: Staphylococcus haemolyticus; test: Antibacterial activity against Staphylococcus haemolyticus; format: functional; in short: as §7
Finegoldia magna = test: Antibacterial activity against Peptostreptococcus magnus; format: functional; in short: as §4
Prevotella corporis = test: Antibacterial activity against Prevotella corporis; format: functional; in short: as §4
Pseudomonas aeruginosa = test: Antibacterial activity against Pseudomonas aeruginosa; format: functional; in short: as §3
Streptococcus mitis = test: Antibacterial activity against Streptococcus mitis; format: functional; in short: as §2
Klebsiella pneumoniae = test: Antibacterial activity against Klebsiella pneumoniae; format: functional; in short: as §3
[14] = test system: Stenotrophomonas maltophilia; test: Antibacterial activity against Stenotrophomonas maltophilia; format: functional; in short: as §3
Fusobacterium nucleatum = test: Antibacterial activity against Fusobacterium nucleatum; format: functional; in short: as §4
Neisseria gonorrhoeae = test: Antibacterial activity against Neisseria gonorrhoeae; format: functional; in short: as §5
Fusobacterium sp. = test: Antibacterial activity against Fusobacterium sp.; format: functional; in short: as §4
Prevotella sp. = test: Antibacterial activity against Prevotella sp.; format: functional; in short: as §4
Streptococcus pyogenes = test: Antibacterial activity against Streptococcus pyogenes; format: functional; in short: as §2
Salmonella enteritidis = test: Antibacterial activity against Salmonella enterica serovar Enteritidis; format: functional, Salmonella enterica subsp. enterica serovar Enteritidis; in short: as §3
Haemophilus influenzae [15] = test: Antibacterial activity against beta-lactamase negative Haemophilus influenzae; format: functional; in short: as §6
Prevotella buccae = test: Antibacterial activity against Prevotella buccae; format: functional; conditions: Segatella buccae; in short: as §4
Streptococcus pneumoniae [16] = test: Antibacterial activity against penicillin-intermediate resistant Streptococcus pneumoniae; format: functional; in short: as §1
Listeria monocytogenes = test: Antibacterial activity against Listeria monocytogenes; format: functional; in short: as §7
Enterococcus faecium [17] = test: Antibacterial activity against Enterococcus faecium; format: functional; in short: as §1

For Cc1c(N2CC[C@@H]([C@H](C)N)C2)c(F)cc2c(=O)[nH]c(=O)n(C3CC3)c12, the MIC50 (Streptococcus pneumoniae [1]) was 0.03 µg/mL (≈ 0.0866 µM), the MIC90 (Streptococcus pneumoniae [1]) was 0.06 µg/mL (≈ 0.173 µM) and the MIC50 (Moraxella catarrhalis) was 0.5 µg/mL (≈ 1.44 µM). It also gave an MIC90 (Moraxella catarrhalis) of 1 µg/mL (≈ 2.89 µM), an MIC50 (Streptococcus viridans) of 0.03 µg/mL (≈ 0.0866 µM) and an MIC90 (Streptococcus viridans) of 0.06 µg/mL (≈ 0.173 µM). It also gave an MIC (Staphylococcus warneri) of 0.125 µg/mL (≈ 0.361 µM), an MIC50 (Streptococcus pneumoniae [2]) of 0.06 µg/mL (≈ 0.173 µM) and an MIC90 (Streptococcus pneumoniae [2]) of 0.06 µg/mL (≈ 0.173 µM). The MIC (Enterococcus faecalis [3]) was 0.25 µg/mL (≈ 0.722 µM), the MIC50 (Legionella pneumophila) was 0.5 µg/mL (≈ 1.44 µM) and the MIC90 (Legionella pneumophila) was 0.5 µg/mL (≈ 1.44 µM). It also gave an MIC50 (Acinetobacter sp.) of 4 µg/mL (≈ 11.5 µM), an MIC90 (Acinetobacter sp.) of 64 µg/mL (≈ 185 µM) and an MIC50 (Bacteroides ovatus) of 16 µg/mL (≈ 46.2 µM). The MIC90 (Bacteroides ovatus) was 32 µg/mL (≈ 92.4 µM), the MIC50 (Enterococcus gallinarum) was 0.25 µg/mL (≈ 0.722 µM) and the MIC90 (Enterococcus gallinarum) was 0.5 µg/mL (≈ 1.44 µM). The MIC50 (Proteus mirabilis) was 2 µg/mL (≈ 5.77 µM), the MIC90 (Proteus mirabilis) was 8 µg/mL (≈ 23.1 µM) and the MIC50 [4] was 0.5 µg/mL (≈ 1.44 µM). It also gave an MIC90 [4] of 2 µg/mL (≈ 5.77 µM), an MIC50 (Neisseria meningitidis) of 0.5 µg/mL (≈ 1.44 µM) and an MIC90 (Neisseria meningitidis) of 1 µg/mL (≈ 2.89 µM). The MIC50 (Burkholderia cepacia) was 32 µg/mL (≈ 92.4 µM), the MIC90 (Burkholderia cepacia) was over 64 µg/mL and the MIC50 (Shigella flexneri) was 2 µg/mL (≈ 5.77 µM). It also gave an MIC90 (Shigella flexneri) of 4 µg/mL (≈ 11.5 µM), an MIC (Staphylococcus aureus) of 0.25 µg/mL (≈ 0.722 µM) and an MIC (Enterococcus faecalis [5]) of 0.06 µg/mL (≈ 0.173 µM). The MIC50 (Haemophilus influenzae [6]) was 0.5 µg/mL (≈ 1.44 µM), the MIC90 (Haemophilus influenzae [6]) was 1 µg/mL (≈ 2.89 µM) and the MIC [7] was 0.06 µg/mL (≈ 0.173 µM). The MIC50 (Enterococcus faecium [8]) was 1 µg/mL (≈ 2.89 µM), the MIC90 (Enterococcus faecium [8]) was 2 µg/mL (≈ 5.77 µM) and the MIC50 (Prevotella bivia) was 0.5 µg/mL (≈ 1.44 µM). It also gave an MIC90 (Prevotella bivia) of 2 µg/mL (≈ 5.77 µM), an MIC50 (Enterococcus faecalis [9]) of 0.25 µg/mL (≈ 0.722 µM) and an MIC90 (Enterococcus faecalis [9]) of 0.5 µg/mL (≈ 1.44 µM). It also gave an MIC50 (Enterococcus faecalis [10]) of 0.25 µg/mL (≈ 0.722 µM), an MIC90 (Enterococcus faecalis [10]) of 0.5 µg/mL (≈ 1.44 µM) and an MIC50 (Corynebacterium jeikeium) of 0.5 µg/mL (≈ 1.44 µM). For the same compound, the MIC90 (Corynebacterium jeikeium) was 1 µg/mL (≈ 2.89 µM), the MIC50 (Shigella sonnei) was 2 µg/mL (≈ 5.77 µM) and the MIC90 (Shigella sonnei) was 4 µg/mL (≈ 11.5 µM). For the same compound, the MIC50 (Shigella dysenteriae) was 2 µg/mL (≈ 5.77 µM), the MIC90 (Shigella dysenteriae) was 4 µg/mL (≈ 11.5 µM) and the MIC50 (Cutibacterium acnes) was 4 µg/mL (≈ 11.5 µM). For the same compound, the MIC90 (Cutibacterium acnes) was 8 µg/mL (≈ 23.1 µM), the MIC [11] was 0.125 µg/mL (≈ 0.361 µM) and the MIC50 (Streptococcus sanguinis) was 0.03 µg/mL (≈ 0.0866 µM). For the same compound, the MIC90 (Streptococcus sanguinis) was 0.06 µg/mL (≈ 0.173 µM), the MIC50 [12] was 0.25 µg/mL (≈ 0.722 µM) and the MIC90 [12] was 0.25 µg/mL (≈ 0.722 µM). The MIC50 (Serratia marcescens) was 4 µg/mL (≈ 11.5 µM), the MIC90 (Serratia marcescens) was 32 µg/mL (≈ 92.4 µM) and the MIC50 [13] was 0.25 µg/mL (≈ 0.722 µM). The MIC90 [13] was 1 µg/mL (≈ 2.89 µM), the MIC (Finegoldia magna) was 0.06 µg/mL (≈ 0.173 µM) and the MIC50 (Prevotella corporis) was 0.5 µg/mL (≈ 1.44 µM). For the same compound, the MIC90 (Prevotella corporis) was 2 µg/mL (≈ 5.77 µM), the MIC50 (Pseudomonas aeruginosa) was 8 µg/mL (≈ 23.1 µM) and the MIC90 (Pseudomonas aeruginosa) was over 64 µg/mL. The MIC50 (Streptococcus mitis) was 0.03 µg/mL (≈ 0.0866 µM), the MIC90 (Streptococcus mitis) was 0.06 µg/mL (≈ 0.173 µM) and the MIC50 (Klebsiella pneumoniae) was 4 µg/mL (≈ 11.5 µM). It also gave an MIC90 (Klebsiella pneumoniae) of 16 µg/mL (≈ 46.2 µM), an MIC50 [14] of 32 µg/mL (≈ 92.4 µM) and an MIC90 [14] of 64 µg/mL (≈ 185 µM). For the same compound, the MIC (Fusobacterium nucleatum) was 0.125 µg/mL (≈ 0.361 µM), the MIC50 (Neisseria gonorrhoeae) was 0.5 µg/mL (≈ 1.44 µM) and the MIC90 (Neisseria gonorrhoeae) was 1 µg/mL (≈ 2.89 µM). For the same compound, the MIC (Fusobacterium sp.) was 0.125 µg/mL (≈ 0.361 µM), the MIC50 (Prevotella sp.) was 0.5 µg/mL (≈ 1.44 µM) and the MIC90 (Prevotella sp.) was 2 µg/mL (≈ 5.77 µM). For the same compound, the MIC50 (Streptococcus pyogenes) was 0.03 µg/mL (≈ 0.0866 µM), the MIC90 (Streptococcus pyogenes) was 0.03 µg/mL (≈ 0.0866 µM) and the MIC50 (Salmonella enteritidis) was 2 µg/mL (≈ 5.77 µM). The MIC90 (Salmonella enteritidis) was 4 µg/mL (≈ 11.5 µM), the MIC50 (Haemophilus influenzae [15]) was 0.25 µg/mL (≈ 0.722 µM) and the MIC90 (Haemophilus influenzae [15]) was 0.5 µg/mL (≈ 1.44 µM). The MIC50 (Prevotella buccae) was 0.5 µg/mL (≈ 1.44 µM), the MIC90 (Prevotella buccae) was 2 µg/mL (≈ 5.77 µM) and the MIC50 (Streptococcus pneumoniae [16]) was 0.06 µg/mL (≈ 0.173 µM). For the same compound, the MIC90 (Streptococcus pneumoniae [16]) was 0.125 µg/mL (≈ 0.361 µM), the MIC50 (Listeria monocytogenes) was 0.25 µg/mL (≈ 0.722 µM) and the MIC90 (Listeria monocytogenes) was 0.25 µg/mL (≈ 0.722 µM). The MIC50 (Enterococcus faecium [17]) was 1 µg/mL (≈ 2.89 µM) and the MIC90 (Enterococcus faecium [17]) was 4 µg/mL (≈ 11.5 µM).
